High-throughput results from PubChem.
This is a sample that favours compounds with a hit; in the whole collection about 1.6% have one here.
PPC-1+TRAIL kill: compounds killing PPC-1 cancer cells with TRAIL present, primary screen, TRAIL potentiator project, ATPLite luminescence, uHTS; PPC-1 cells + TRAIL, ATPLite viability luminescence; cell killing (% activity), % at 4 µM or 5 µM; 220,000 tested, 0.41% active; AID 1443, 2008;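 active = cell killing above 50% in the first pass at 4 µM, then a duplicate retest at 5 µM averaging 50% or more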
FLuc inh counter: firefly luciferase enzyme inhibitors, primary screen, artefact control for luciferase-based inhibitor screens, biochemical, luminescence, ATPLite; 200,000 tested, 1.5% active; 10 min; inhibition, % at 10 µM; AID 1006, 2008; Luciferin 4-monooxygenase (Photinus pyralis), P08659;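 active = inhibition above about 50% when tested at 10 µM, limit read from the data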
Target sequence (P08659 whole entry, looked up): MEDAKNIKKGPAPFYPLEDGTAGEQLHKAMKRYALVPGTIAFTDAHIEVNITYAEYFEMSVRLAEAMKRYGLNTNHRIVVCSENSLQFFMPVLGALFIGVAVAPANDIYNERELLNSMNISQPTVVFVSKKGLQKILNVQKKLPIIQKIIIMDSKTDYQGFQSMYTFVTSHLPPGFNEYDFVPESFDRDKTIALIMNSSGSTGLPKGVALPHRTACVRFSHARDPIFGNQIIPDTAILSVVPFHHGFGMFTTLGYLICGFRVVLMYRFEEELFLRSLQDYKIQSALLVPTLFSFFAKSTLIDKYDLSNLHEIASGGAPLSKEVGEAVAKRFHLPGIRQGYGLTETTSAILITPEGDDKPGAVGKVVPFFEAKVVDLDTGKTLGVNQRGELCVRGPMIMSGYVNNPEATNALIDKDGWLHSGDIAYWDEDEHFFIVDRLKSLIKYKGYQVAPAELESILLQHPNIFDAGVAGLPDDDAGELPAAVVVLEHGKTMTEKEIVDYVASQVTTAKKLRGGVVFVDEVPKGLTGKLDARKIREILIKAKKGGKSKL
FLuc stim CS: FLuc activators, initial screening, artefact control for FLuc-dependent activation tests, biochemical, ATPlite luminescence. ATPlite luciferase biochemical, 10 min; 0 = ATP-free wells, 1 = DMSO control. activation factor at 10 µM. 200,000 tested, under 10 active;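 active = luciferase activation factor, scaled between plate controls, of at least 2 with compound at 10 µM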
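System: Luciferase/luciferin detection reagent, cell-free biochemical luciferase assay | Medium: PBS buffer for ATP | Dosing: Test compounds dosed from 2 mM stocks in 100% DMSO | Timing: 10 min at ambient temperature | Signal: Luminescence measurement of luciferase light output | Evaluation: Luciferase activation, seen as luminescence increase over controls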
C8 TRAIL sens: viability loss with TRAIL in NB7+C8 cells, primary screen, TRAIL sensitizer project, cell-based, ATPlite luminescence; inhibition (viability loss, TRAIL sensitization), % at 10 µM; 360,000 tested, 1% active;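 active = compounds causing at least 50% loss of cell viability in the single-dose screen, relative to plate controls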
Of the large screens only hits and unclear results are named; the others gave an inactive call.

COc1ccccc1/C=C/c1nc2ccccc2c(=O)o1	none (no result: PPC-1+TRAIL kill, FLuc inh counter, FLuc stim CS)
CN(CC(=O)Nc1ccc(F)c(F)c1F)C(=O)CCCSc1nc2ccccc2[nH]1	none (no result: PPC-1+TRAIL kill, FLuc inh counter, FLuc stim CS)
COC(=O)C1=C(C)N(Cc2ccc(OC)cc2)C(=O)C1	none
O=C(N/N=C/c1ccsc1)c1ccccn1	FLuc inh counter 52
O=C(Nc1nc(-c2nc3ccccc3s2)cs1)C1CC1	FLuc inh counter 54.5, C8 TRAIL sens 52.4
Cc1cccc2sc(N(CCCN(C)C)C(=O)c3ccc(S(=O)(=O)N4CCc5ccccc5C4)cc3)nc12	none (no result: PPC-1+TRAIL kill, FLuc inh counter, FLuc stim CS)
N/C(=N\OC(=O)c1ccco1)c1ccc(Cl)cc1	none
CC(C)c1nnc(NC(=O)c2ccc3c(c2)OCO3)s1	FLuc inh counter 51
COc1ccc(CC(N)c2csc(NC(=O)Nc3cccc(C(F)(F)F)c3)n2)cc1 (configuration not stated)	C8 TRAIL sens 70.2 (no result: PPC-1+TRAIL kill, FLuc inh counter, FLuc stim CS)
CC(=NOC(=O)c1ccc(Cl)cc1)c1nccs1	none (no result: PPC-1+TRAIL kill, FLuc inh counter, FLuc stim CS)
COc1ccc(-c2cn3c(C)c(C(=O)Nc4cccc(NC(C)=O)c4)sc3n2)cc1	C8 TRAIL sens 69
CC(=O)n1cc(N(C(=O)CCl)c2ccccc2)c2ccccc21	C8 TRAIL sens 95.1 (no result: FLuc inh counter, FLuc stim CS)
O=C(Nc1cccc(C(=O)NC2CC2)c1)c1ccccc1	none (no result: PPC-1+TRAIL kill, FLuc inh counter, FLuc stim CS)
O=C(Nc1ccc2c(c1)CCC2)c1ccccc1F	FLuc inh counter 62, C8 TRAIL sens 57
Cc1cc(C(F)(F)F)c(C#N)c(SCC(=O)Nc2nc3ccccc3s2)n1	none
N/C(Cn1cncn1)=N\OC(=O)c1ccc(Cl)cc1	none
O=C(CCc1nc(-c2ccc(F)cc2)no1)Nc1cccc(C(=O)NC2CC2)c1	none (no result: PPC-1+TRAIL kill, FLuc inh counter, FLuc stim CS)
O=C(NC1CC1)C1CCN(S(=O)(=O)c2ccc(Cl)c([N+](=O)[O-])c2)CC1	C8 TRAIL sens 64 (no result: PPC-1+TRAIL kill, FLuc inh counter, FLuc stim CS)
O=S(=O)(c1ccc(SCCOc2ccc(Cl)cc2)nc1)N1CCCC1	none (no result: PPC-1+TRAIL kill, FLuc inh counter, FLuc stim CS)
C[C@H]1CN(S(=O)C(C)(C)C)[C@@H](CCO)/C1=C\CCO (some centres not stated)	none (no result: PPC-1+TRAIL kill, FLuc inh counter, FLuc stim CS)
COc1ccc(N(CC(=O)N2CCN(C)CC2)S(=O)(=O)c2cc(C)ccc2OC)cc1Cl	none (no result: PPC-1+TRAIL kill, FLuc inh counter, FLuc stim CS)
O=C(Nc1nc2ccccc2[nH]1)c1ccc(Cl)cc1	C8 TRAIL sens 87 (no result: PPC-1+TRAIL kill, FLuc inh counter, FLuc stim CS)
N/C(=N\OC(=O)c1ccc(Cl)cc1)c1ccn[nH]1	C8 TRAIL sens 83 (no result: PPC-1+TRAIL kill, FLuc inh counter, FLuc stim CS)
COc1ccc(-c2ccc(SCC(=O)Nc3cccc(C(C)=O)c3)nn2)cc1OC	FLuc inh counter 60.7
CC(=O)Nc1cccc(C(=O)N2CCN(S(=O)(=O)c3ccc(C4CCCCC4)cc3)CC2)c1	none (no result: PPC-1+TRAIL kill, FLuc inh counter, FLuc stim CS)
Cc1cccc2sc(NNC(=O)c3cc(-c4cccs4)nc4ccccc34)nc12	C8 TRAIL sens 50
CCOC(=O)c1c2c(n(Cc3ccccc3)c1C)C(=O)C(=O)c1ccccc1-2	C8 TRAIL sens 92.8 (no result: PPC-1+TRAIL kill, FLuc inh counter, FLuc stim CS)
CCOc1ccc(OCC(=O)Nc2cccc(S(=O)(=O)NC3=NCCC3)c2)cc1	C8 TRAIL sens 63 (no result: PPC-1+TRAIL kill, FLuc inh counter, FLuc stim CS)
COc1ccc(/C(C)=N/Nc2nncc3ccccc23)cc1	C8 TRAIL sens 60.3 (no result: PPC-1+TRAIL kill, FLuc inh counter, FLuc stim CS)
NC(=O)c1ccc(=O)n(Cc2ccc(Cl)cc2Cl)c1	none (no result: PPC-1+TRAIL kill, FLuc inh counter, FLuc stim CS)
CCN1CCc2nc(NC(=O)c3ccccc3)sc2C1	C8 TRAIL sens 50
O=C(CSc1nnc(-c2c[nH]c3ccccc23)o1)N(Cc1ccccc1)c1ccc(F)cc1	none
O=C(O)/C=C/C(=O)NC1CCCCC1	none
CC[C@@H](C)[C@H](CN[C@H](CNC)C(C)C)NC[C@@H](C)c1ccc(CC(C)C)cc1	C8 TRAIL sens 64 (no result: PPC-1+TRAIL kill, FLuc inh counter, FLuc stim CS)
Cc1cc(C)nc(NC(=O)c2ccc3c(c2)OCO3)c1	FLuc inh counter 56 (no result: C8 TRAIL sens)
COc1ccccc1C(=O)Nc1nnc(SCC(=O)NCc2ccco2)s1	none (no result: PPC-1+TRAIL kill, FLuc inh counter, FLuc stim CS)
Cc1ccc(OCc2nc(-c3cccs3)no2)c([N+](=O)[O-])c1	FLuc inh counter 60.9
Cn1c(SCC(=O)NC2CCCc3ccccc32)nnc1C1CC1 (configuration not stated)	none (no result: PPC-1+TRAIL kill, FLuc inh counter, FLuc stim CS)
N/C(=N\OC(=O)c1ccccc1Cl)c1ccccc1	FLuc inh counter 94, C8 TRAIL sens 66
c1ccc(CSc2nc3ncccn3n2)cc1	none (no result: PPC-1+TRAIL kill, FLuc inh counter, FLuc stim CS)
CCCS(=O)(=O)NC(=O)C1(C)CCN(C(=O)c2cccc(C)c2C)C1 (configuration not stated)	none (no result: PPC-1+TRAIL kill, FLuc inh counter, FLuc stim CS)
COc1ccc(-c2nc3nc(C)cc(C)n3n2)cc1	FLuc inh counter 59
CCOC(=O)c1ccccc1N/C=C/C(=O)c1ccccc1	none (no result: PPC-1+TRAIL kill, FLuc inh counter, FLuc stim CS)
COc1ccc(C(C(=O)NC2CCCCC2)N(C(=O)CCl)c2ccc(C)cc2)cc1 (configuration not stated)	PPC-1+TRAIL kill 72, C8 TRAIL sens 95
N#Cc1c(-c2ccccc2)nc(SCC(=O)Nc2ccc(OC(F)(F)Cl)cc2)[nH]c1=O	none (no result: PPC-1+TRAIL kill, FLuc inh counter, FLuc stim CS)
